The source of these data is ChEMBL document CHEMBL1687719, “Absence of CD4+ T lymphocytes, CD8+ T lymphocytes, or B lymphocytes has different effects on the efficacy of posaconazole and benznidazole in treatment of experimental acute Trypanosoma cruzi infection” (2009).

The structures appear in SMILES notation. Calls of active or inactive are those of the source. The rule behind the calls is not given here. Bounds are passed on as bounds.

For experiment [1], the system named is Trypanosoma cruzi. Kind of experiment: Antitrypanosomal activity against Trypanosoma cruzi Y infected in B-lymphocyte knockout C57BL/6 mouse assessed as number of mouse with reactivation of infection at 100 mg/kg/day, po administered once daily for 20 consecutive days measured 22 days post infection. The experiment is classed as functional, organism-based. In outline:
(§1)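 Ip infection was 5,000 Y-strain blood trypomastigotes. Oral dosing at 100 mg/kg/day, once daily in gum arabic water, ran from 4 dpi for 20 days. Parasitemia was read by microscopy of fresh tail blood, daily from 4–16 dpi, then every other day to 60 dpi. Reactivation was scored as patent parasitemia returning after treatment ended.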

Experiment [2] has as its system Trypanosoma cruzi. The experiment can be described thus: Antitrypanosomal activity against Trypanosoma cruzi Y infected in CD4+ T-lymphocyte knockout C57BL/6 mouse assessed as reactivation of parasite in mouse at 20 mg/kg/day, po administered twice daily for 20 consecutive days measured 60 days post infection. The experiment is classed as functional, organism-based. In outline:
(§2)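 Ip infection was 5,000 Y-strain blood trypomastigotes. From 4 dpi mice got 20 mg/kg/day orally in two daily doses (2% methylcellulose/0.5% Tween 80) for 20 days. Fresh tail blood was examined microscopically, daily from 4–16 dpi and every other day to 60 dpi. Reactivation was scored as return of patent parasitemia after treatment. Parasitemia curves were compared by Mann-Whitney.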

Experiment [3] concerns Trypanosoma cruzi. Kind of experiment: Antitrypanosomal activity against Trypanosoma cruzi Y infected in CD8+ T-lymphocyte knockout C57BL/6 mouse assessed as increase in survival of mouse at 100 mg/kg/day, po administered once daily for 20 consecutive days measured 60 days post infection. The settings on record: 1440 h. It counts as functional. In outline:
(§3)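 Mice were infected ip with 5,000 blood trypomastigotes of the Y strain, kept by serial passage in Swiss-Webster mice. From 4 dpi they got 100 mg/kg/day orally once daily for 20 consecutive days, dissolved in water with gum arabic. Survival was followed to 60 dpi, with mean survival time and survival rate taken. Untreated and vehicle-treated infected mice served as controls. Rates compared by chi-square with Bonferroni.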

Experiment [4] deals with Trypanosoma cruzi. Kind of experiment: Antitrypanosomal activity against Trypanosoma cruzi Y infected in CD8+ T-lymphocyte knockout C57BL/6 mouse assessed as cure rate in mouse at 100 mg/kg/day, po administered once daily for 20 consecutive days measured 60 days post infection. The experiment is classed as functional. In a few lines: (§4)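 Mice infected ip with 5,000 blood trypomastigotes (Y strain kept by serial passage in Swiss-Webster mice). Oral dosing started day 4 post-infection and ran 20 consecutive days, drug dissolved in water with gum arabic. Fresh tail blood was examined microscopically daily days 4–16, then every other day to day 60. Parasitemia-negative mice were bled at day 60 by orbital sinus, 0.5 ml into two tubes of LIT medium, 28°C for 30–60 days, then examined microscopically. Cure meant negative fresh blood plus negative hemoculture. Rates were compared by chi-square with Bonferroni.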

Experiment [5] has as its system Trypanosoma cruzi. The experiment can be described thus: Antitrypanosomal activity against Trypanosoma cruzi Y infected in B-lymphocyte knockout C57BL/6 mouse assessed as increase in survival of mouse at 100 mg/kg/day, po administered once daily for 20 consecutive days measured 60 days post infection. It counts as functional. As to conditions: 1440 h. In outline:
as §3

Experiment [6] deals with Trypanosoma cruzi. The experiment can be described thus: Antitrypanosomal activity against Trypanosoma cruzi Y infected in CD8+ T-lymphocyte knockout C57BL/6 mouse assessed as occurrence of subpatent level of parasitemia at 20 mg/kg/day, po administered twice daily for 20 consecutive days measured 60 days post infection. The experiment is classed as functional, organism-based. In a few lines: as §2

The test system of experiment [7] is Trypanosoma cruzi. The experiment can be described thus: Antitrypanosomal activity against Trypanosoma cruzi Y infected in C57BL/6 mouse assessed as mean survival time at 100 mg/kg/day, po administered once daily for 20 consecutive days measured 60 days post infection. The experiment is classed as functional. In a few lines:
as §3

For experiment [8], the system named is Trypanosoma cruzi. Kind of experiment: Antitrypanosomal activity against Trypanosoma cruzi Y infected in CD8+ T-lymphocyte knockout C57BL/6 mouse assessed as occurrence of subpatent level of parasitemia at 100 mg/kg/day, po administered once daily for 20 consecutive days measured 60 days post infection. The experiment is classed as functional, organism-based. In a few lines: as §1

Experiment [9] has as its system Trypanosoma cruzi. The experiment can be described thus: Antitrypanosomal activity against Trypanosoma cruzi Y infected in B-lymphocyte knockout C57BL/6 mouse assessed as mean survival time at 100 mg/kg/day, po administered once daily for 20 consecutive days measured 60 days post infection. The experiment is classed as functional. In outline:
as §3

The test system of experiment [10] is Trypanosoma cruzi. Kind of experiment: Antitrypanosomal activity against Trypanosoma cruzi Y infected in CD4+ T-lymphocyte knockout C57BL/6 mouse assessed as reactivation of parasite in mouse at 100 mg/kg/day, po administered once daily for 20 consecutive days measured 60 days post infection. The experiment is classed as functional, organism-based. In outline: as §1

Experiment [11] relates to Trypanosoma cruzi. The experiment can be described thus: Antitrypanosomal activity against Trypanosoma cruzi Y infected in CD4+ T-lymphocyte knockout C57BL/6 mouse assessed as increase in survival of mouse at 100 mg/kg/day, po administered once daily for 20 consecutive days measured 60 days post infection. As to conditions: 1440 h. It counts as functional. In outline:
as §3

In experiment [12] the test system is Trypanosoma cruzi. The experiment can be described thus: Antitrypanosomal activity against Trypanosoma cruzi Y infected in B-lymphocyte knockout C57BL/6 mouse assessed as cure rate in mouse at 100 mg/kg/day, po administered once daily for 20 consecutive days measured 60 days post infection. It counts as functional. In outline: as §4
The subject of experiment [13] is Trypanosoma cruzi. Kind of experiment: Antitrypanosomal activity against Trypanosoma cruzi Y infected in CD8+ T-lymphocyte knockout C57BL/6 mouse assessed as occurrence of low level of circulating parasites at 100 mg/kg/day, po administered once daily for 20 consecutive days measured 15 days after the end of treatment.
Experiment [14] relates to Trypanosoma cruzi. The experiment can be described thus: Antitrypanosomal activity against Trypanosoma cruzi Y infected in CD8+ T-lymphocyte knockout C57BL/6 mouse assessed as mean survival time at 100 mg/kg/day, po administered once daily for 20 consecutive days measured 60 days post infection. The experiment is classed as functional. In outline:
as §3

Experiment [15] relates to Trypanosoma cruzi. Kind of experiment: Antitrypanosomal activity against Trypanosoma cruzi Y infected in CD4+ T-lymphocyte knockout C57BL/6 mouse assessed as occurrence of subpatent parasitemia level in mouse at 100 mg/kg/day, po administered once daily for 20 consecutive days measured 4 to 24 days post infection. It counts as functional, organism-based. In outline:
as §1

The subject of experiment [16] is Trypanosoma cruzi. The experiment can be described thus: Antitrypanosomal activity against Trypanosoma cruzi Y infected in CD4+ T-lymphocyte knockout C57BL/6 mouse assessed as occurrence of subpatent parasitemia level in mouse at 20 mg/kg/day, po administered twice daily for 20 consecutive days measured 4 to 24 days post infection. The experiment is classed as functional, organism-based. In outline:
as §2

For experiment [17], the system named is Trypanosoma cruzi. Kind of experiment: Antitrypanosomal activity against Trypanosoma cruzi Y infected in C57BL/6 mouse assessed as increase in survival of mouse at 100 mg/kg/day, po administered once daily for 20 consecutive days measured 60 days post infection. The experiment is classed as functional. The settings on record: 1440 h. In a few lines: as §3

Experiment [18] relates to Trypanosoma cruzi. The experiment can be described thus: Antitrypanosomal activity against Trypanosoma cruzi Y infected in CD8+ T-lymphocyte knockout C57BL/6 mouse assessed as number of mouse with reactivated parasite at 100 mg/kg/day, po administered once daily for 20 consecutive days measured 60 days post infection. It counts as functional. In a few lines:
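Mice infected ip with 5,000 Y-strain blood trypomastigotes. From day 4 they were given drug orally in water with gum arabic for 20 days. Reactivation was scored as reappearance of circulating parasites after treatment ended, seen by microscopy of fresh tail blood. Sampling was daily from day 4 to 16 and then every other day up to day 60.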

Experiment [19] relates to Trypanosoma cruzi. The experiment can be described thus: Antitrypanosomal activity against Trypanosoma cruzi Y infected in CD4+ T-lymphocyte knockout C57BL/6 mouse assessed as mean survival time at 100 mg/kg/day, po administered once daily for 20 consecutive days measured 60 days post infection. The experiment is classed as functional. In a few lines: as §3
The subject of experiment [20] is Trypanosoma cruzi. Kind of experiment: Antitrypanosomal activity against Trypanosoma cruzi Y infected in CD4+ T-lymphocyte knockout C57BL/6 mouse assessed as cure rate in mouse at 100 mg/kg/day, po administered once daily for 20 consecutive days measured 60 days post infection. The experiment is classed as functional. In a few lines: as §4
Experiment [21] relates to Trypanosoma cruzi. Kind of experiment: Antitrypanosomal activity against Trypanosoma cruzi Y infected in CD4+ T-lymphocyte knockout C57BL/6 mouse assessed as reactivation of parasite in mouse at 100 mg/kg/day, po administered once daily for 20 consecutive days measured 11 days post infection. The experiment is classed as functional, organism-based. In outline:
as §1

In experiment [22] the test system is Trypanosoma cruzi. The experiment can be described thus: Antitrypanosomal activity against Trypanosoma cruzi Y infected in C57BL/6 mouse assessed as cure rate in mouse at 100 mg/kg/day, po administered once daily for 20 consecutive days measured 60 days post infection. The experiment is classed as functional. In outline:
as §4

Regarding `O=C(Cn1ccnc1[N+](=O)[O-])NCc1ccccc1` [BENZNIDAZOLE], the outcome with Trypanosoma cruzi [1], with Trypanosoma cruzi [2], in the experiment on Trypanosoma cruzi [10] and with Trypanosoma cruzi [21] was inactive. Further, the survival at 100 mg/kg/day is 86% in the experiment on Trypanosoma cruzi [3], 67% in the experiment on Trypanosoma cruzi [5], 6% in the experiment with Trypanosoma cruzi [11] and 100% with Trypanosoma cruzi [17]. Further, the Activity in the experiment on Trypanosoma cruzi [4] is listed as 66%; in the experiment with Trypanosoma cruzi [12] it was 22%; in the experiment with Trypanosoma cruzi [18], 22%; with Trypanosoma cruzi [20] it was 0%; in the experiment with Trypanosoma cruzi [22] it was 86%. The result with Trypanosoma cruzi [6], in the experiment with Trypanosoma cruzi [8], in the experiment on Trypanosoma cruzi [13], in the experiment with Trypanosoma cruzi [15] and in the experiment on Trypanosoma cruzi [16] was Active. In addition, the MST is greater than 60 days in the experiment on Trypanosoma cruzi [7], 59.3 days in the experiment on Trypanosoma cruzi [9], 58.8 days with Trypanosoma cruzi [14] and 53.7 days in the experiment with Trypanosoma cruzi [19].
